Measured values taken from the M2OR odorant receptor database.
Residue numbers refer to the chain shown, from its start.

Assays:
Details in all cases: stereoisomer not certain
OR1D5 (Homo sapiens) = biological target: T1, OR1D5 (Homo sapiens) (UniProt P58170)
T1 sequence (whole entry): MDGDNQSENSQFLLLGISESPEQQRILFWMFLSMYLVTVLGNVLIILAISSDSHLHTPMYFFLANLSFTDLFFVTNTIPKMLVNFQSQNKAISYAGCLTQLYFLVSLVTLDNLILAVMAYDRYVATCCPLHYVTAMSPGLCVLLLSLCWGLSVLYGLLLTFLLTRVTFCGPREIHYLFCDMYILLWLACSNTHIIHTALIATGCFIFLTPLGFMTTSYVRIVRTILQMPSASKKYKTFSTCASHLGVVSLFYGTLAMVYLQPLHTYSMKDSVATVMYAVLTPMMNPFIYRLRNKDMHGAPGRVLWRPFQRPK
Method in brief: (§1)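 Assay methods differ from source to source, frequently being transient luciferase assays in mammalian cell lines. For each receptor–molecule pair, the label responsive (active) applies when the original authors judged the measured signal statistically different from baseline, and non-responsive (inactive) applies otherwise.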

OR1E1 (Homo sapiens) = biological target: T2, OR1E1 (Homo sapiens) (UniProt P30953)
T2 sequence (whole entry): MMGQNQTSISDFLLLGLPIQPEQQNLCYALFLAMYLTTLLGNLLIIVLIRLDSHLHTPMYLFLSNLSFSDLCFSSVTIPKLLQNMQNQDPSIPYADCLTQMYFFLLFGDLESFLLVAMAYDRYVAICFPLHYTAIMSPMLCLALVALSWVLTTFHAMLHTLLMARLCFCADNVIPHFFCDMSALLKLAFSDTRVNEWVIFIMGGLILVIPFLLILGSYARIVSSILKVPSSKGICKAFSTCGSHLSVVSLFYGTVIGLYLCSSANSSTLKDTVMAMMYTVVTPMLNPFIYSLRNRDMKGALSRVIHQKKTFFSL
Method in brief: as §1

OR1E2 (Homo sapiens) = biological target: T3, OR1E2 (Homo sapiens) (UniProt P47887)
T3 sequence (whole entry): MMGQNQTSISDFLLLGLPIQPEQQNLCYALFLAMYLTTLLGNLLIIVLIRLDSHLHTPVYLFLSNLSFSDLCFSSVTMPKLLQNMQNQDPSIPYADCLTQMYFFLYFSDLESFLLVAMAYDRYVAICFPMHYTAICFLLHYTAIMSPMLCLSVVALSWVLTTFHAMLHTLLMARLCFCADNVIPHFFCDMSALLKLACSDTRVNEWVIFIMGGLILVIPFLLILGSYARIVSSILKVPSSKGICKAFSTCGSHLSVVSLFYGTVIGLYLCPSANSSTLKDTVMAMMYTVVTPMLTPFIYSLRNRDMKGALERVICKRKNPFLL
Method in brief: as §1

OR1E2 = test system: T4, OR1E2
T4 sequence (whole entry): T3 sequence (whole entry) with C27R
Method in brief: as §1

OR1F1 (Homo sapiens) = biological target: T5, OR1F1 (Homo sapiens) (UniProt O43749)
T5 sequence (whole entry): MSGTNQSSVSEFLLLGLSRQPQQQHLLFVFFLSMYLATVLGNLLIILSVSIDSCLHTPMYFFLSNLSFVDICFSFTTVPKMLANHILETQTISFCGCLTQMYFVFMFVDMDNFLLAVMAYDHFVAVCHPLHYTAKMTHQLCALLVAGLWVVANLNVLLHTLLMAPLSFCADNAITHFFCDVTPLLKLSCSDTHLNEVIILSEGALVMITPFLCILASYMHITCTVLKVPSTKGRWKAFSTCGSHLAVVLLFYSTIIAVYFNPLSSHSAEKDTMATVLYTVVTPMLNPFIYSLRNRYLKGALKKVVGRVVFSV
Method in brief: as §1

OR1D4 (Homo sapiens) = biological target: T6, OR1D4 (Homo sapiens) (UniProt P47884)
T6 sequence (whole entry): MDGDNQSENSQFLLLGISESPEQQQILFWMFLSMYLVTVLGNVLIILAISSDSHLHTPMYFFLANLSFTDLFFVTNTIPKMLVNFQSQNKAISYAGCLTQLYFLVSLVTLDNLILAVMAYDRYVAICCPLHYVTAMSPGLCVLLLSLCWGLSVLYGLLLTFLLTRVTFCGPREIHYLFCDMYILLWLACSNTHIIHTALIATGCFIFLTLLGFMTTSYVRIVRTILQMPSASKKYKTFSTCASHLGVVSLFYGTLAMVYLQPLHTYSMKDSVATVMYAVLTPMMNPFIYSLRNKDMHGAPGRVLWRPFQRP
Method in brief: as §1

OR1D2 [1] = test system: OR1D2
Method in brief: as §1
Target sequence in this assay (as listed by the source): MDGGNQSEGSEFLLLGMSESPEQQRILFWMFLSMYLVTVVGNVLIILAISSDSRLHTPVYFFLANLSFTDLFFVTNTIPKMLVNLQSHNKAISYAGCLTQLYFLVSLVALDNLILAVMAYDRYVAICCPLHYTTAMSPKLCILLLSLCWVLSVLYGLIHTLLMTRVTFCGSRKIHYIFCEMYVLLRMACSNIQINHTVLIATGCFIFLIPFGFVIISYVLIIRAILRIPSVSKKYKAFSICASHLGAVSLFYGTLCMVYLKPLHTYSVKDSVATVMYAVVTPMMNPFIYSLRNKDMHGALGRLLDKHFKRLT

OR1D2 [2] = test system: OR1D2; remark: listed apart in the source
Method in brief: as §1
Target sequence in this assay (as listed by the source): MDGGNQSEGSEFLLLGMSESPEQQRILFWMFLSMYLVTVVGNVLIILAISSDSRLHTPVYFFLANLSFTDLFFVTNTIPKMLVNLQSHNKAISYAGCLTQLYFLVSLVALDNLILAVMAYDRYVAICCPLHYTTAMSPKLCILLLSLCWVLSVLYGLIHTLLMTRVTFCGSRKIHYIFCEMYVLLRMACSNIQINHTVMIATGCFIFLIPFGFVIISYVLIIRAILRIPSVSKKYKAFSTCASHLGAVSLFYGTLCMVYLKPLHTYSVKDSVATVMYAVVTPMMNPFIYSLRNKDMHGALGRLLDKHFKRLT

OR1D2 [3] = test system: OR1D2; remark: listed apart in the source
Method in brief: as §1
Target sequence in this assay (as listed by the source): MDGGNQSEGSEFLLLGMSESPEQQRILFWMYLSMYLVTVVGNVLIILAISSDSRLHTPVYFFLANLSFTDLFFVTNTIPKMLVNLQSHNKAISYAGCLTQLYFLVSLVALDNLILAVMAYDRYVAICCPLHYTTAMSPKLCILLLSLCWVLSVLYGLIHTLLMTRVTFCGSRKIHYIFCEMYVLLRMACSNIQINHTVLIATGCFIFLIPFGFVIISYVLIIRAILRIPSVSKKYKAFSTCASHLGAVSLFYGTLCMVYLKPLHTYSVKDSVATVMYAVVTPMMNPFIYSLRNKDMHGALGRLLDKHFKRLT

OR1E3 (Homo sapiens) = OR1E3 (Homo sapiens) (UniProt Q8WZA6)
Chain of OR1E3 (Homo sapiens) (Q8WZA6 whole entry): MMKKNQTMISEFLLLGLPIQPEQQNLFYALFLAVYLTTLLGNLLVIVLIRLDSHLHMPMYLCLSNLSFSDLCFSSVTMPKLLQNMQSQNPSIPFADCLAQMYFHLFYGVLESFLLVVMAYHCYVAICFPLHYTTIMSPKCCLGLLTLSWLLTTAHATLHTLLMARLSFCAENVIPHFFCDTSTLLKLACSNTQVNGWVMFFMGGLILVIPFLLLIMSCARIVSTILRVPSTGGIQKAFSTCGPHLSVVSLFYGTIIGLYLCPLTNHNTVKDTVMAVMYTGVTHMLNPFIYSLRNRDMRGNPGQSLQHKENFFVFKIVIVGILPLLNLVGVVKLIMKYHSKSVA
Method in brief: as §1

Measured: odorant receptor agonist call

CCCCCCC=CCCC=O
inactive: OR1D5 (Homo sapiens) | OR1E1 (Homo sapiens) | OR1E2 (Homo sapiens) | OR1E2 | OR1F1 (Homo sapiens)

CC(CO)CS (stereo not drawn)
inactive: OR1D4 (Homo sapiens) | OR1D5 (Homo sapiens) | OR1E1 (Homo sapiens) | OR1E2 (Homo sapiens) | OR1F1 (Homo sapiens)

CC1=C(O)C(=O)C(C)O1 (stereo not drawn)
inactive: OR1D5 (Homo sapiens) | OR1E1 (Homo sapiens) | OR1E2 (Homo sapiens) | OR1E2 | OR1F1 (Homo sapiens)

CCCCCC(=O)C(C)C(C)=O (stereo not drawn)
inactive: OR1D4 (Homo sapiens) | OR1D5 (Homo sapiens) | OR1E1 (Homo sapiens) | OR1E2 (Homo sapiens) | OR1F1 (Homo sapiens)

CCC1OC(C)=C(O)C1=O (stereo not drawn)
inactive: OR1D5 (Homo sapiens) | OR1E1 (Homo sapiens) | OR1E2 (Homo sapiens) | OR1E2 | OR1F1 (Homo sapiens)

CC1=NC(C)C(C)S1 (stereo not drawn)
inactive: OR1D5 (Homo sapiens) | OR1E1 (Homo sapiens) | OR1E2 (Homo sapiens) | OR1E2 | OR1F1 (Homo sapiens)

CC(C=O)Cc1ccc(C(C)(C)C)cc1 (stereo not drawn)
inactive: OR1D2 [1] | OR1D2 [2] | OR1D2 [3]

Cc1cnc(C)c(C)n1
inactive: OR1D5 (Homo sapiens) | OR1E1 (Homo sapiens) | OR1E2 (Homo sapiens) | OR1E2 | OR1F1 (Homo sapiens)

CCCC(S)CCOC(C)=O (stereo not drawn)
inactive: OR1D5 (Homo sapiens) | OR1E1 (Homo sapiens) | OR1E2 (Homo sapiens) | OR1E2 | OR1F1 (Homo sapiens)

CCCCCC(S)C(C)CO (stereo not drawn)
inactive: OR1D4 (Homo sapiens) | OR1D5 (Homo sapiens) | OR1E1 (Homo sapiens) | OR1E2 (Homo sapiens) | OR1F1 (Homo sapiens)

CC(=O)c1c(C)c([N+](=O)[O-])c(C(C)(C)C)c([N+](=O)[O-])c1C
inactive: OR1D4 (Homo sapiens) | OR1D5 (Homo sapiens) | OR1E2 (Homo sapiens) | OR1E3 (Homo sapiens) | OR1F1 (Homo sapiens)

CCC1OC(=O)C(O)=C1C (stereo not drawn)
inactive: OR1D5 (Homo sapiens) | OR1E1 (Homo sapiens) | OR1E2 (Homo sapiens) | OR1E2 | OR1F1 (Homo sapiens)

CCCCC(S)C(C)CO (stereo not drawn)
inactive: OR1D4 (Homo sapiens) | OR1D5 (Homo sapiens) | OR1E1 (Homo sapiens) | OR1E2 (Homo sapiens) | OR1F1 (Homo sapiens)

CC1=C(O)C(=O)OC1C (stereo not drawn)
inactive: OR1D5 (Homo sapiens) | OR1E1 (Homo sapiens) | OR1E2 (Homo sapiens) | OR1E2 | OR1F1 (Homo sapiens)

CCC(S)C(C)CO (stereo not drawn)
inactive: OR1D4 (Homo sapiens) | OR1D5 (Homo sapiens) | OR1E1 (Homo sapiens) | OR1E2 (Homo sapiens) | OR1F1 (Homo sapiens)

CC1CCCCCCCCCCCCC(=O)C1 (stereo not drawn)
inactive: OR1D4 (Homo sapiens) | OR1D5 (Homo sapiens) | OR1E2 (Homo sapiens) | OR1E3 (Homo sapiens) | OR1F1 (Homo sapiens)
